The record followed here is ChEMBL document CHEMBL1137352, “Design and synthesis of novel isoquinoline-3-nitriles as orally bioavailable Kv1.5 antagonists for the treatment of atrial fibrillation” (J Med Chem, 2006).

The target of data set [1] is Potassium voltage-gated channel subfamily A member 5 (Homo sapiens, UniProt P22460). In words: Antagonist activity at human Kv1.5 channel expressed in CHO cell membrane by HT clamp assay. The data set is classed as functional, cell-based. An outline of the steps: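 IC50 from 10-point concentration-response curves by HT-clamp voltage clamp, 3-4 cells per point. A reference Kv1.5 antagonist was run as positive control.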
Potassium voltage-gated channel subfamily A member 5, sequence (P22460 whole entry): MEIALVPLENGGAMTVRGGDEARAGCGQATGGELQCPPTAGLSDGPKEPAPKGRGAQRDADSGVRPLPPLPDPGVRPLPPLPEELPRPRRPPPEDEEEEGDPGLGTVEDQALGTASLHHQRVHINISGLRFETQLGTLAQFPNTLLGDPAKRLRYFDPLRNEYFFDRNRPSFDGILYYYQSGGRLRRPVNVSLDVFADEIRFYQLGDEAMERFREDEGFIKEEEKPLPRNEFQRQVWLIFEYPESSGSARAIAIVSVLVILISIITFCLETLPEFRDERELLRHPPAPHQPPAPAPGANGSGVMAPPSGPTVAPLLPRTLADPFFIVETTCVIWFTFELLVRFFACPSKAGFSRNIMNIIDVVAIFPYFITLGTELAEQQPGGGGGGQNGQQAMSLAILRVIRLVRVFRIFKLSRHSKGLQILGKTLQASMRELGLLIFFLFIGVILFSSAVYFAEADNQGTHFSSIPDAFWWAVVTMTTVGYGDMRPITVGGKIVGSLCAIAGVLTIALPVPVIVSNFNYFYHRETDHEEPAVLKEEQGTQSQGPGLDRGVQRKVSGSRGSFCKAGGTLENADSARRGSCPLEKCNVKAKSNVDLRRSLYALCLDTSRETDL

The species entered for data set [2] is Rattus norvegicus. Nature of the data set: Increase in AV node refractory period in surgically instrumented rat electrophysiology model. The data set is classed as functional, organism-based.
The species entered for data set [3] is Rattus norvegicus. Nature of the data set: Increase in atrial refractory period in surgically instrumented rat electrophysiology model. As to conditions: Cardiac atrium.
Data set [4] concerns the target Voltage-gated inwardly rectifying potassium channel KCNH2 (Homo sapiens, UniProt Q12809). In words: Binding affinity to hERG potassium channel. A general note: Block of hERG is tested as a sign of cardiac risk.
Data set [5] is described as follows: Clearance in rat. The data set is classed as ADME, organism-based. The settings on record: in vivo.
Data set [6] is described as follows: Bioavailability in rat. The data set is classed as ADME, organism-based. The settings on record: in vivo.
The species named for data set [7] is Rattus norvegicus. In words: Increase in atrial refractory period in surgically instrumented rat electrophysiology model. The data set is classed as functional, organism-based. The settings on record: Cardiac atrium.
The species named for data set [8] is Canis familiaris. In words: Increase in atrial refractory period in dog electrophysiology model. The data set is classed as functional, organism-based. The settings on record: Canis lupus familiaris; Cardiac atrium.
For data set [9], the species on record is Canis familiaris. In words: Effect on ventricular refractory period in dog electrophysiology model. The data set is classed as functional, organism-based. The settings on record: Canis lupus familiaris; Cardiac ventricle.
The nature of data set [10]: Volume of distribution in rat. As to conditions: in vivo, read-out: Vdss. The data set is classed as ADME, organism-based.
Data set [11] is filed under the species Rattus norvegicus. In words: Effect on AV node refractory period in surgically instrumented rat electrophysiology model at 35 uM. The data set is classed as functional, organism-based.
For data set [12], the species on record is Rattus norvegicus. In words: Increase in ventricular refractory period in surgically instrumented rat electrophysiology model. The data set is classed as functional, organism-based. As to conditions: Cardiac ventricle.

In general, IC50 refers to the concentration at which inhibition is half-maximal. Read a low IC50 as greater potency. Broadly, the clearance is the volume of plasma or blood freed of the substance per unit of time. A word on the bioavailability: it is the share of a dose that reaches the circulation, judged against a reference dose that is usually intravenous. Low values mean little systemic uptake, high ones much systemic uptake.

Active and inactive are the calls of the source. The rule behind the calls is not given here. A value given as a limit tells only on which side of the number the result lay.

Voltage-gated inwardly rectifying potassium channel KCNH2, sequence (Q12809 whole entry): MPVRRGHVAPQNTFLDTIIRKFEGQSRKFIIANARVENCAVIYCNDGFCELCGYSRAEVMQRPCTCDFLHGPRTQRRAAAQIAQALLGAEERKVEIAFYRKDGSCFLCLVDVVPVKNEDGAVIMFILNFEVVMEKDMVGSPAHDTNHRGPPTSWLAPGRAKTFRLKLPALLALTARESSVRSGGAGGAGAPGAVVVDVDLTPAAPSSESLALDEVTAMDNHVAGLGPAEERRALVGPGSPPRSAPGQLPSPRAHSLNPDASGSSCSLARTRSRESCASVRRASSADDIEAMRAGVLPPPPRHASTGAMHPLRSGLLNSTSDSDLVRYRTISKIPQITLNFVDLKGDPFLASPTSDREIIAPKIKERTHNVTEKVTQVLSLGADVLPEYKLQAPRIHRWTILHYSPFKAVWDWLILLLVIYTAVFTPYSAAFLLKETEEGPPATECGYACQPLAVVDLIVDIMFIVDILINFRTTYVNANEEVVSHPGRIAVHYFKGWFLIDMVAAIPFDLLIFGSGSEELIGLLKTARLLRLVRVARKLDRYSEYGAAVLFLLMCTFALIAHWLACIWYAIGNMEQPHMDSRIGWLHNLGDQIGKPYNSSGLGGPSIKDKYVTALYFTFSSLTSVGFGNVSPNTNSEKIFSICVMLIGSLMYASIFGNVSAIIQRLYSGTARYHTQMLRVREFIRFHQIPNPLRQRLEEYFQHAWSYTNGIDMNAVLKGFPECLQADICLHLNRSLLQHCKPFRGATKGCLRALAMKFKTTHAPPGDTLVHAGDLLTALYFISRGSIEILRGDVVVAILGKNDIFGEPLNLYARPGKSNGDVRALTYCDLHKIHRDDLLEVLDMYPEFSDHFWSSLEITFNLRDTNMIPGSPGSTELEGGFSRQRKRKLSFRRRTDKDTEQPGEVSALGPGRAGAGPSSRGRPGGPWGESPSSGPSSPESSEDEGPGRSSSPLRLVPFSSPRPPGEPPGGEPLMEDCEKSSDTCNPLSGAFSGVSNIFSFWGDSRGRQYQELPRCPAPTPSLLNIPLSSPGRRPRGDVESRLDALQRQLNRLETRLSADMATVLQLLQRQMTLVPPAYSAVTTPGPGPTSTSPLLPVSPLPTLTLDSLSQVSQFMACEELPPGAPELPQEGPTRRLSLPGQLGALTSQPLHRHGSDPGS

Compound `COCCN(C)CCn1c(C#N)c(-c2cccc(F)c2)c2cc(OC)ccc2c1=O` came in with an IC50 in data set [1] of 790 nM.

`COc1ccc2c(NC[C@H](O)CO)nc(C#N)c(-c3ccccc3)c2c1`: the result in data set [2] and in [3] was Active. This compound displayed an IC50 in [4] of 15000 nM.

Turning to `COc1ccc2c(=O)n(C)c(CN(C)C)c(-c3ccccc3)c2c1`, the IC50 came out at 190 nM in data set [1] and 5300 nM in data set [4]. This compound returned a clearance in data set [5] of 26 mL/min/kg. The compound further showed a bioavailability in data set [6] of 11%.

`COc1ccc2c(C(=O)NCCO)nc(C#N)c(-c3ccccc3)c2c1`: the outcome in [7] and in data set [8] was Active. In data set [9], the result was inactive. This compound yielded an IC50 in data set [4] of over 30000 nM.

`COc1ccc2c(=O)n(CC(O)CO)c(C#N)c(-c3cccc(C(F)(F)F)c3)c2c1` (centres undefined) displayed a half-inhibitory concentration (IC50) in [1] of 250 nM.

On to `COc1ccc2c(=O)n(CC(O)CO)c(C#N)c(-c3cccc(F)c3)c2c1` (centres undefined), for which the concentration for half-maximal inhibition (IC50) in data set [1] came to 870 nM; in data set [4] it was 33500 nM.

Take `COc1ccc2c(OC[C@H](O)CO)nc(C#N)c(-c3ccccc3)c2c1`: the half-maximal inhibitory concentration (IC50) in [1] was 160 nM; in data set [4] it was 20500 nM. In [5], this compound showed a clearance of 13 mL/min/kg. Also, the Vd in [10] was 1.7 L/kg. In addition, the result in [3] was Active. In data set [6], this compound gave a bioavailability of 67%.

As for `COc1ccc2c(=O)n(C[C@H](O)CO)c(C#N)c(-c3ccccc3)c2c1`, the result in [7] and in [12] was Active. Also, the result in data set [11] was inactive.

Compound `COc1ccc2c(=O)n(CCO)c(C#N)c(-c3cccc(F)c3)c2c1` showed a concentration for half-maximal inhibition (IC50) in data set [1] of 690 nM.

As to `COc1ccc2c(-n3cnc(C)c3)nc(C#N)c(-c3cccc(F)c3)c2c1`, the result in data set [7] was Active. The same compound registered an IC50 in data set [1] of 260 nM.

On to `COc1ccc2c(=O)n(CC(CO)NCc3cccnc3)c(C#N)c(-c3ccccc3)c2c1` (centres undefined), for which the 50% inhibitory concentration (IC50) in [1] worked out at 120 nM; in data set [4] it was 10000 nM.
